# From ChEMBL document CHEMBL5230165, “Synthesis of bis-furyl-pyrrolo[3,4-b]pyridin-5-ones via Ugi-Zhu reaction and in vitro activity assays against human SARS-CoV-2 and in silico studies on its main proteins” (RSC Med Chem, 2023)
# Activity calls are given as the source filed them. The calls are words filed in the database; no cut-off is given here.
# How the values were obtained:
# [1] = Cytotoxicity against African green monkey Vero E6 cells assessed as cell viability upto 10 uM incubated for 48 hrs by crystal violet staining assay relative to control; type: toxicity, cell-based, Vero C1008; details: chlorocebus sabaeus, read-out: Activity
# Outline: (§1)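 Vero E6 cells were seeded at 25 000 per well 24 h ahead in DMEM with 8% FBS at 37 °C and 5% CO2. Compounds were tested at 0.001–100 μM for 48 h, with a 0.5% DMSO vehicle control. Cells were fixed in formaldehyde and stained with crystal violet, the dye was released with 10% acetic acid, and A590 was read. Viability is relative to untreated medium. IC50 came from polynomial regression.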
# Vero C1008 = experiment: Cytotoxicity against African green monkey Vero E6 cells assessed as reduction in cell viability at 100 uM incubated for 48 hrs by crystal violet staining assay; type: toxicity, cell-based; details: chlorocebus sabaeus, vero c1008, 48 h; outline: as §1
# [2] = Cytotoxicity against African green monkey Vero E6 cells assessed as cell viability incubated for 48 hrs by crystal violet staining assay; type: toxicity, cell-based, Vero C1008; details: African green monkey (Chlorocebus sabaeus)
# SARS-CoV-2 [3] = experiment: Antiviral activity against SARS-CoV-2 infected in African green monkey Vero E6 cells assessed as inhibition of viral infection at 10 uM pre-infected with cells for 1 hrs followed by compound addition and measured after 24 hrs by crystal violet staining based plaque reduction assay; type: functional; details: for Activity: Severe acute respiratory syndrome coronavirus 2
# SARS-CoV-2 [4] = experiment: Antiviral activity against SARS-CoV-2 infected in African green monkey Vero E6 cells assessed as inhibition of viral infection at 10 uM incubated for 1 hrs followed by compound washout and measured after 24 hrs by crystal violet staining based plaque assay relative to control; type: functional; details: Severe acute respiratory syndrome coronavirus 2, Vero C1008
Structure (SMILES),"viability at 48 h, up to 10 µM [1]",Activity (Vero C1008),IC50 at 48 h [2],"inhibition at 10 µM (SARS-CoV-2 [3]; Severe acute respiratory syndrome coronavirus 2, Vero C1008)",inhibition at 10 µM (SARS-CoV-2 [4]),Activity (SARS-CoV-2 [3])
O=C1c2cc(N3CCOCC3)c(Cc3ccccc3)nc2C(c2ccoc2)N1Cc1ccco1 (stereo unspecified),≥ 100%,Toxic,85.1 µM,53%,–,–
O=C1c2cc(N3CCOCC3)c(Cc3ccc(O)cc3)nc2C(c2ccco2)N1Cc1ccco1 (stereo unspecified),≥ 100%,Toxic,153 µM,–,77%,inactive
O=C1c2cc(N3CCOCC3)c(Cc3ccccc3)nc2C(c2ccoc2)N1CC1CCCO1 (stereo unspecified),≥ 100%,Toxic,290 µM,–,9.4%,inactive
O=C1c2cc(N3CCOCC3)c(Cc3ccccc3)nc2C(C2CCCO2)N1Cc1ccco1 (stereo unspecified),≥ 100%,–,612 µM,–,31.9%,Active
O=C1c2cc(N3CCOCC3)c(Cc3ccccc3)nc2C(c2ccco2)N1CC1CCCO1 (stereo unspecified),≥ 100%,Toxic,76.9 µM,–,–,–
O=C1c2cc(N3CCOCC3)c(Cc3ccccc3)nc2C(c2ccco2)N1Cc1ccco1 (stereo unspecified),≥ 100%,Toxic,276 µM,–,19.4%,inactive
